According to PMC5824357 (RNA, 2018):
Like-named read-outs stand apart in the source and are kept apart here. Ends that are not written are not given here. λN = λN tag that binds BoxB hairpins, for tethering; HA = not defined here

Assays:
F-Luc-5BoxB mRNA = experiment: Tethering assay in S2 cells, F-Luc-5BoxB reporter; assay type: cell-based, Drosophila melanogaster; settings: for repression/degradation activity in tethering: λN-HA-tagged, S2 cells, harvested 3 days after transfection
[1] = molecular target: Dm CN9BD–CAF40 complex (Drosophila melanogaster) (UniProt Q7JVP2); experiment: ITC
F-Luc-5BoxB-A95C7-HhR = experiment: Tethering assay in S2 cells, F-Luc-5BoxB-A95C7-HhR reporter; assay type: cell-based, Drosophila melanogaster
[2] = molecular target: T1, Hs CAF40 (ARM domain, residues R19–E285) (human, UniProt Q92600 19-285); experiment: crystal structure
[3] = molecular target: T2, Hs NOT1 CN9BD–CAF40 complex (human, UniProt A5YKK6;Q92600); experiment: crystal structure
[4] = molecular target: T1, Hs CAF40 (ARM domain, residues R19–E285); experiment: crystal structure; remark: listed apart in the source
[5] = molecular target: GST-tagged Hs CAF40 (ARM domain) (human, UniProt Q92600); experiment: pull-down
[6] = molecular target: T2, Hs NOT1 CN9BD–CAF40 complex; experiment: pull-down
[7] = test system: Dm NOT1-CN9BD–CAF40 complex; experiment: In vitro MBP pull-down, Dm CN9BD–CAF40; assay type: binding, Drosophila melanogaster; settings: MBP-tagged proteins, amylose resin, 50 mM HEPES pH 7.5, 200 mM NaCl, 2 mM DTT, 1 h; SDS-PAGE, Coomassie
Outline: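 Proteins were expressed in E. coli BL21 (DE3) Star overnight at 20°C. Tethered-protein constructs carried an N-terminal MBP tag and were purified by amylose resin, anion exchange and gel filtration. MBP (20 µg, negative control) or MBP fusion (40 µg) was incubated 1 h with equimolar purified CCR4–NOT modules plus amylose resin. Beads were washed five times and eluted with 25 mM maltose. Eluates were TCA-precipitated and analysed by SDS-PAGE/Coomassie.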

T2 sequence (Q92600 19-285, one chain of several): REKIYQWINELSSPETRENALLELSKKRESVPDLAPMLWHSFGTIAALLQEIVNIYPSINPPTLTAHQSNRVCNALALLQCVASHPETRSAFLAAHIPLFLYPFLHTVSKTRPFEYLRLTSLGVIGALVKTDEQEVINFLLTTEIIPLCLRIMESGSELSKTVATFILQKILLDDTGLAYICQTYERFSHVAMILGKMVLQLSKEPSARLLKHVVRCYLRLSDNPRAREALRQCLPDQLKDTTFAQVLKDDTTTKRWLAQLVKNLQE
T1 sequence (Q92600 19-285): as the sequence (Q92600 19-285, one chain of several) above
Sequence of GST-tagged Hs CAF40 (ARM domain) (Q92600 19-285): as the sequence (Q92600 19-285, one chain of several) above

Molecule: fragment D13–E36 fused to GST: λN-HA-GST-Bam 13–36 ({λN-HA-GST}-DDQQLDHNFKQMEEHLALMVEGNE; reading uncertain; UniProt P22745 13-36, looked up, fragment)
- repression/degradation activity in tethering (F-Luc-5BoxB mRNA): sufficient to induce the repression and degradation of the F-Luc-5BoxB mRNA to a similar extent as full-length Bam

Molecule: Bam CBM peptide (residues D13–E36) (from UniProt P22745 13-36)
- Kd [1]: 183 nM

B1: Bam-N: Bam N-terminal fragment, residues 1–140 (protein, UniProt P22745 1-140, looked up, fragment)
chain: MLNARDVCPEGNDDQQLDHNFKQMEEHLALMVEGNENEDPRKATCEYEDTNEDGATCTSGVLSEIQENFGRLRLCDVTAPLLEFHGLDCLQQIQKRSRHFAFDGSPAKKSRSGGVLVTGPKQKQLQKENVWNRKSKGSAS
- F-Luc-5BoxB mRNA degradation in DCP2-depleted cells (F-Luc-5BoxB mRNA; DCP2 knockdown, DCP2 E361Q overexpressed): impaired
- F-Luc activity in DCP2-depleted cells (F-Luc-5BoxB mRNA; DCP2 knockdown, DCP2 E361Q overexpressed, F-Luc activity): not restored
- F-Luc-5BoxB mRNA degradation after NOT1 depletion (F-Luc-5BoxB mRNA; NOT1-depleted S2 cells): partially suppressed degradation of F-Luc-5BoxB mRNA
- repression/degradation activity in tethering (F-Luc-5BoxB mRNA): retained the activity of the full-length protein
- repression of deadenylation-resistant reporter (F-Luc-5BoxB-A95C7-HhR): repressed the expression of this reporter in S2 cells

B2: Hs NOT1 CN9BD (residues V1351–L1588) (domain or fragment)
chain: VPPQPQYSYHDINVYSLAGLAPHITLNPTIPLFQAHPQLKQCVRQAIERAVQELVHPVVDRSIKIAMTTCEQIVRKDFALDSEESRMRIAAHHMMRNLTAGMAMITCREPLLMSISTNLKNSFASALRTASPQQREMMDQAAAQLAQDNCELACCFIQKTAVEKAGPEMDKRLATEFELRKHARQEGRRYCDPVVLTYQAERMPEQIRLKVGGVDPKQLAVYEEFARNVPGFLPTNDL
- binding result [2]: binds

Molecule: DDQQLDHNFKQMEEHLALMVEGNE [Bam CBM peptide (residues D13–E36)]
- binding result [3]: binds
- binding result [4]: binds

Molecule: DDQQLDHNFKQMEEHLALMVEGNE (domain or fragment) [MBP-tagged Bam CBM]
- binding result [5]: binds
- binding result [6]: binds

B3: Bam-C: Bam C-terminal fragment, residues 141–442 (protein, UniProt P22745 141-442, looked up, fragment)
chain: ADNIEKLPITIEKLHMIGLHGDCLEHNAVLRLMNLFRSLHDHLTADLGFSRQNSMPSDYLFDMPVKSTMPKSLNVRYQLQVLCTKVERFLVQQRRTLEANRHFDFEKYDECDKLLKGFASYLDNFKLLLKPKMRNRNGNSGSNADKFHTQRMERLLIGLRDWIKAAHLSVHVFNWEMDLEHRYSGAMTESHKSLNERAILLSGAELRAAEARGISAEDLFIAQRYKLGGPIYCVLEQHEFLSALIANPETYFPPSVVAICGPQKLGAVSMEQPSASEEEFEETEEVPSSPPRHTGRVPRFRS
- repression/degradation activity in tethering (F-Luc-5BoxB mRNA): strongly impaired

B4: ΔCBM: Bam Δ13–36 (protein)
chain: MLNARDVCPEGNNEDPRKATCEYEDTNEDGATCTSGVLSEIQENFGRLRLCDVTAPLLEFHGLDCLQQIQKRSRHFAFDGSPAKKSRSGGVLVTGPKQKQLQKENVWNRKSKGSASADNIEKLPITIEKLHMIGLHGDCLEHNAVLRLMNLFRSLHDHLTADLGFSRQNSMPSDYLFDMPVKSTMPKSLNVRYQLQVLCTKVERFLVQQRRTLEANRHFDFEKYDECDKLLKGFASYLDNFKLLLKPKMRNRNGNSGSNADKFHTQRMERLLIGLRDWIKAAHLSVHVFNWEMDLEHRYSGAMTESHKSLNERAILLSGAELRAAEARGISAEDLFIAQRYKLGGPIYCVLEQHEFLSALIANPETYFPPSVVAICGPQKLGAVSMEQPSASEEEFEETEEVPSSPPRHTGRVPRFRS
modifications: left off: MBP, N-terminal, kept
- repression/degradation activity in tethering (F-Luc-5BoxB mRNA): sufficient to abolish the repressive activity of Bam
- interaction in pull-down [7]: abolished the interaction with the Dm CN9BD–CAF40 module in vitro

B5: MBP-tagged full-length Bam (natural protein)
chain: MLNARDVCPEGNDDQQLDHNFKQMEEHLALMVEGNENEDPRKATCEYEDTNEDGATCTSGVLSEIQENFGRLRLCDVTAPLLEFHGLDCLQQIQKRSRHFAFDGSPAKKSRSGGVLVTGPKQKQLQKENVWNRKSKGSASADNIEKLPITIEKLHMIGLHGDCLEHNAVLRLMNLFRSLHDHLTADLGFSRQNSMPSDYLFDMPVKSTMPKSLNVRYQLQVLCTKVERFLVQQRRTLEANRHFDFEKYDECDKLLKGFASYLDNFKLLLKPKMRNRNGNSGSNADKFHTQRMERLLIGLRDWIKAAHLSVHVFNWEMDLEHRYSGAMTESHKSLNERAILLSGAELRAAEARGISAEDLFIAQRYKLGGPIYCVLEQHEFLSALIANPETYFPPSVVAICGPQKLGAVSMEQPSASEEEFEETEEVPSSPPRHTGRVPRFRS
- binding result [6]: binds
